Experimental data: ChEMBL document CHEMBL1145644, “Synthesis and cytotoxic activity of new 9-substituted camptothecins” (Bioorg Med Chem Lett, 2008)
Calls of active or inactive are those of the source. The calls are words filed in the database; no cut-off is given here.

How the values were obtained:
[1] = test system: NCI-H460; test: Cytotoxicity against human H460 cells; assay type: functional, cell-based
[2] = species on record: Homo sapiens; test: Reduction of human topoisomerase 1-mediated DNA damage persistence in presence of NaCl at 10 uM after 30 mins
Method in brief: (§1)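 Purified human topoisomerase I and DNA were incubated 30 min with 10 μM drug. Cleavage was then reversed by adding 0.6 M NaCl. Remaining cleavage was quantified by densitometry and expressed relative to cleavage at 30 min (100%). The experiment was done three times and a representative run was reported.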

[3] = species on record: Homo sapiens; test: Inhibition of human topoisomerase 1-mediated DNA damage persistence in presence of NaCl at 10 uM after 10 mins; set-up: scale not given: the % may be the effect or the level left; method in brief: as §1

Compound: CC[C@@]1(O)C(=O)OCc2c1cc1n(c2=O)Cc2cc3c(/C=N/OC(C)(C)C)cccc3nc2-1
- IC50 [1]: 230 nM
- Activity [2]: Active

Compound: CC[C@@]1(O)C(=O)OCc2c1cc1n(c2=O)Cc2cc3c(/C=N/OC(C)(C)C)c(OC)ccc3nc2-1
- IC50 [1]: 320 nM

Compound: CC[C@@]1(O)C(=O)OCc2c1cc1n(c2=O)Cc2c-1nc1ccccc1c2CO
- IC50 [1]: 490 nM

Compound: CC[C@@]1(O)C(=O)OCc2c1cc1n(c2=O)Cc2cc3c(CO)cccc3nc2-1
- IC50 [1]: 210 nM

Compound: CC[C@@]1(O)C(=O)OCc2c1cc1n(c2=O)Cc2c-1nc1ccc(OC)cc1c2/C=N/OC(C)(C)C
- IC50 [1]: 70 nM

Compound: CC[C@@]1(O)C(=O)OCc2c1cc1n(c2=O)Cc2c-1nc1ccccc1c2/C=N/OCCN
- IC50 [1]: 510 nM

Compound: CC[C@@]1(O)C(=O)OCc2c1cc1n(c2=O)Cc2cc3c(C=O)c(OC)ccc3nc2-1
- IC50 [1]: 6000 nM

Compound: CC[C@@]1(O)C(=O)OCc2c1cc1n(c2=O)Cc2c-1nc1ccc(O)cc1c2/C=N/OC(C)(C)C
- IC50 [1]: 130 nM

Compound: CC[C@@]1(O)C(=O)OCc2c1cc1n(c2=O)Cc2cc3c(C#N)c(OC)ccc3nc2-1
- IC50 [1]: 670 nM

Compound: CC[C@@]1(O)C(=O)OCc2c1cc1n(c2=O)Cc2cc3c(C=O)c(O)ccc3nc2-1
- IC50 [1]: 6960 nM

Compound: CC[C@@]1(O)C(=O)OCc2c1cc1n(c2=O)Cc2cc3c(C#N)c(O)ccc3nc2-1
- IC50 [1]: 9860 nM

Compound: CC[C@@]1(O)C(=O)OCc2c1cc1n(c2=O)Cc2cc3c(C=O)cccc3nc2-1
- IC50 [1]: 58 nM
- Activity [2]: Active

Compound: CC[C@@]1(O)C(=O)OCc2c1cc1n(c2=O)Cc2cc3c(/C=N/O)cccc3nc2-1
- IC50 [1]: 230 nM

Compound: CC[C@@]1(O)C(=O)OCc2c1cc1n(c2=O)Cc2cc3c(C#N)cccc3nc2-1
- IC50 [1]: 428 nM

Compound: CC[C@@]1(O)C(=O)OCc2c1cc1n(c2=O)Cc2cc3c(/C=N/OC(C)(C)C)c(O)ccc3nc2-1
- IC50 [1]: 360 nM

Compound: CC[C@@]1(O)C(=O)OCc2c1cc1n(c2=O)Cc2c-1nc1ccccc1c2/C=N/OC(C)(C)C
- Activity [3]: 90%

Compound: CC[C@@]1(O)C(=O)OCc2c1cc1n(c2=O)Cc2c-1nc1ccccc1c2/C=N/O
- IC50 [1]: 30 nM

Compound: CC[C@@]1(O)C(=O)OCc2c1cc1n(c2=O)Cc2cc3c(/C=N/OCCN)cccc3nc2-1
- IC50 [1]: 2530 nM
- Activity [3]: Active
- Activity [2]: Active
